According to ChEMBL document CHEMBL2331331 (J Med Chem, 2013):
The source made the active and inactive calls. No cut-off for these calls is given here.

Legend:
[1] = target: Serine/threonine-protein kinase Chk1 (Homo sapiens, UniProt O14757); experiment: Inhibition of CHEK1 (unknown origin)
U-937 = experiment: Cytotoxicity against human U937 cells assessed as growth inhibition after 72 hrs by MTT assay; conditions: U-937, 72 h
MV4-11 [2] = experiment: Induction of apoptosis in human MV4-11 cells assessed as early apoptotic cells at 0.01 uM after 24 hrs by annexin V-FITC/propidium iodide staining-based FACS flow cytometric analysis (reference value: 1.61%); assay type: functional
MV4-11 [3] = experiment: Induction of apoptosis in human MV4-11 cells assessed as late apoptotic cells at 0.01 uM after 24 hrs by annexin V-FITC/propidium iodide staining-based FACS flow cytometric analysis (reference value: 4.28%); assay type: functional
SMMC-7721 = experiment: Cytotoxicity against human SMMC7721 cells assessed as growth inhibition after 72 hrs by MTT assay; conditions: SMMC-7721, 72 h
DU-145 = experiment: Cytotoxicity against human DU145 cells assessed as growth inhibition after 72 hrs by MTT assay; conditions: DU-145, 72 h
MV4-11 [4] = experiment: Induction of apoptosis in human MV4-11 cells assessed as early apoptotic cells at 0.1 uM after 24 hrs by annexin V-FITC/propidium iodide staining-based FACS flow cytometric analysis (reference value: 1.61%); assay type: functional
[5] = target: Tyrosine-protein kinase SYK (Homo sapiens, UniProt P43405); experiment: Inhibition of SYK (unknown origin)
MKN-45 = experiment: Cytotoxicity against human MKN45 cells assessed as growth inhibition after 72 hrs by MTT assay; conditions: MKN-45, 72 h
[6] = target: Calcium/calmodulin-dependent protein kinase type IV (Homo sapiens, UniProt Q16566); experiment: Inhibition of CAMK4 (unknown origin)
Calcium/calmodulin-dependent protein kinase type IV, sequence (Q16566 whole entry): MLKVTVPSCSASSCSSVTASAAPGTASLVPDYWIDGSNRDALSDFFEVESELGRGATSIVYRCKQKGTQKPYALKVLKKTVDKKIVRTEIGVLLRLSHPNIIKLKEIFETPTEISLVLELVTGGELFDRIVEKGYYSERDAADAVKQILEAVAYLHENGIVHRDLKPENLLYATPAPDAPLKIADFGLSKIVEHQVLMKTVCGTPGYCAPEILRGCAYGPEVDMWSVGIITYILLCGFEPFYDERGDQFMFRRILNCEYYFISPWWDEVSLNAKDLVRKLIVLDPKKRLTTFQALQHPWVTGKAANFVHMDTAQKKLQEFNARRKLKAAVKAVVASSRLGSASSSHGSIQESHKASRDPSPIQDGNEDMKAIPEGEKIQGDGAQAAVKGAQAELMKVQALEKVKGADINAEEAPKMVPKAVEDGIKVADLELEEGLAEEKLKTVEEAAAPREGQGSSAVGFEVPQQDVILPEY

MV4-11 [7] = experiment: Induction of apoptosis in human MV4-11 cells after 24 hrs by annexin V-FITC/propidium iodide staining-based FACS flow cytometric analysis; assay type: functional, cell-based
[8] = target: Platelet-derived growth factor receptor alpha (Homo sapiens, UniProt P16234); experiment: Inhibition of PDGFRalpha (unknown origin)
Platelet-derived growth factor receptor alpha, sequence (P16234 whole entry): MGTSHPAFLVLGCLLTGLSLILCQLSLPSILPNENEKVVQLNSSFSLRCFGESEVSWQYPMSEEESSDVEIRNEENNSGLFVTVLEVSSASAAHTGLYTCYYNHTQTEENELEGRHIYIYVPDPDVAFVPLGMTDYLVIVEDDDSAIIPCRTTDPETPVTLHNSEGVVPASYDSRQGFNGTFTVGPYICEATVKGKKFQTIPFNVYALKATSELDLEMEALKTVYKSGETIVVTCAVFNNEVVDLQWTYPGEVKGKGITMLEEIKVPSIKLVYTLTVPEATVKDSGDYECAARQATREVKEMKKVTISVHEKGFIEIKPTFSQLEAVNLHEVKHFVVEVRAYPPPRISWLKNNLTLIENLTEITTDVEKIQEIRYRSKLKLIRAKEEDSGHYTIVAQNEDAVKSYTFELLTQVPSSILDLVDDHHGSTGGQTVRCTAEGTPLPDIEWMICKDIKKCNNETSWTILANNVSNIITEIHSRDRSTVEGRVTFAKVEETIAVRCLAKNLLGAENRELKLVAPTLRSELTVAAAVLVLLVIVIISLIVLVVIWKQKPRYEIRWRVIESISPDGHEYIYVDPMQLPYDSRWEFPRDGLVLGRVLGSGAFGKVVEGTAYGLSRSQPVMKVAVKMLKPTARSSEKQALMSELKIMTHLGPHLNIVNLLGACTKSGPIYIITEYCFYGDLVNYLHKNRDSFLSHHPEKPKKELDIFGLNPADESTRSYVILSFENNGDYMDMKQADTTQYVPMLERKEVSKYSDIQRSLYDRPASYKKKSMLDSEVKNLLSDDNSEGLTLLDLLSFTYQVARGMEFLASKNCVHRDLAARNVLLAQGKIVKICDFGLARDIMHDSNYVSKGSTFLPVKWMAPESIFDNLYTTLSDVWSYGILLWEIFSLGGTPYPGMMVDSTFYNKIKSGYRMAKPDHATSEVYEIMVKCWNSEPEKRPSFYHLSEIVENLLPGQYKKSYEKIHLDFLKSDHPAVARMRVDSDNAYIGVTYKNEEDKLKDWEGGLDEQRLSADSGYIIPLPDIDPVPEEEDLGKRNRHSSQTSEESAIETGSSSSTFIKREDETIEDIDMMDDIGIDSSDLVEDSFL

[9] = target: Dual specificity mitogen-activated protein kinase kinase 1 (Homo sapiens, UniProt Q02750); experiment: Inhibition of MEK1 (unknown origin)
Dual specificity mitogen-activated protein kinase kinase 1, sequence (Q02750 whole entry): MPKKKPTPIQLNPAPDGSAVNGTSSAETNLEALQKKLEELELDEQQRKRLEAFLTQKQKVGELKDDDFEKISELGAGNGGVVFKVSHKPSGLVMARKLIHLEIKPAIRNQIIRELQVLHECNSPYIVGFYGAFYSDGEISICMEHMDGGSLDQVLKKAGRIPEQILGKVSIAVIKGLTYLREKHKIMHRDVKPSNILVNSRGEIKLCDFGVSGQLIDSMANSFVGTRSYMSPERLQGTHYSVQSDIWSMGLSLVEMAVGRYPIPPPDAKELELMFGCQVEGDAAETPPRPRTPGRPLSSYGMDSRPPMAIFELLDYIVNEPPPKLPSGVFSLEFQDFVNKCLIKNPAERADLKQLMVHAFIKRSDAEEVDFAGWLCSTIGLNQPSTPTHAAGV

MV4-11 [10] = experiment: Antitumor activity against FLT3-ITD-positive human MV4-11 cells xenografted in NOD-SCID mouse assessed as tumor growth inhibition at 10 mg/kg/day, po after 3 days by Ki67 staining-based light microscopic analysis relative to vehicle-treated control; assay type: functional, organism-based
How it was run: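 Mice (NOD-SCID) bearing sc MV4-11 tumors given 10 mg/kg/d by oral gavage. Tumors removed after 2–4 days and formalin-fixed. Sections immunostained for Ki67 (proliferation) or p-STAT5, or TUNEL-stained (apoptosis). Imaged by light microscopy and compared with vehicle group.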

[11] = target: RAF proto-oncogene serine/threonine-protein kinase (Homo sapiens, UniProt P04049); experiment: Inhibition of c-RAF (unknown origin)
RAF proto-oncogene serine/threonine-protein kinase, sequence (P04049 whole entry): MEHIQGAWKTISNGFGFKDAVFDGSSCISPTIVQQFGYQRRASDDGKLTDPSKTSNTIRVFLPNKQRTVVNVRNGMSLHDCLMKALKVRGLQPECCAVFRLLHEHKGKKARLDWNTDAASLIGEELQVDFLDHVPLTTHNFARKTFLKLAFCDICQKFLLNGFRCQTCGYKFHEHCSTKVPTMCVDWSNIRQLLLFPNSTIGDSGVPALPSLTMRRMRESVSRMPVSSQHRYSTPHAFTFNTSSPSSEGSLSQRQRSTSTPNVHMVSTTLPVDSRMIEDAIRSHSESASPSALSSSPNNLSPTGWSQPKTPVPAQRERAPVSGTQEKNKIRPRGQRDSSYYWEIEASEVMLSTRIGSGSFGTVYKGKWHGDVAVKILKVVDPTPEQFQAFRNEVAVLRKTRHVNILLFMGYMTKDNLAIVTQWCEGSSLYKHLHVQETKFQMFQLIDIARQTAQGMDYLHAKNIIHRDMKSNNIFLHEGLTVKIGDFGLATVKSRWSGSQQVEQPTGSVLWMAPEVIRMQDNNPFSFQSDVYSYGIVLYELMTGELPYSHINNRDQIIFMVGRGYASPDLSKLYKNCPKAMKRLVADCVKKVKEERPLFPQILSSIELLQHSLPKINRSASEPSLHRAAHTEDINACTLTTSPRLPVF

Aurora kinase B = Aurora kinase B (Homo sapiens, UniProt Q96GD4); experiment: Inhibition of aurora-B (unknown origin)
Aurora kinase B, sequence (Q96GD4 whole entry): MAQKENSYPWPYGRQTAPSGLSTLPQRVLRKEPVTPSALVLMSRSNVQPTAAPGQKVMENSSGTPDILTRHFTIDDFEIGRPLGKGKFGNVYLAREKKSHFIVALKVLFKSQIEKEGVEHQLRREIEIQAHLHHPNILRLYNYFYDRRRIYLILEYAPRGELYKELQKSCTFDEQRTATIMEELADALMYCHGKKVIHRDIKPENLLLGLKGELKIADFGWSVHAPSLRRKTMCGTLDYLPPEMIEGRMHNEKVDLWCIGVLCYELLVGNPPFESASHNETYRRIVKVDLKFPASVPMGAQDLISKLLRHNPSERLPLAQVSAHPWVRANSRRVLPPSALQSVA

[12] = Oral bioavailability in Sprague-Dawley rat at 10 mg/kg/day; assay type: ADME, organism-based; conditions: in vivo
How it was run: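 Sprague-Dawley rats, five per group, were dosed orally at 10 mg/kg. Plasma was sampled through jugular vein cannulation. Drug levels were measured by liquid–liquid extraction followed by LC–MS.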

[13] = target: Cyclin-dependent kinase 2 (Homo sapiens, UniProt P24941); experiment: Inhibition of CDK2 (unknown origin)
HCT-116 = experiment: Cytotoxicity against human HCT116 cells assessed as growth inhibition after 72 hrs by MTT assay; conditions: HCT-116, 72 h
[14] = target: T1, Receptor-type tyrosine-protein kinase FLT3 (Homo sapiens, UniProt P36888); experiment: Inhibition of FLT3 in human MV4-11 cells assessed as inhibition of STAT5 phosphorylation after 20 hrs by Western blotting analysis; assay type: cell-based
T1 sequence (P36888 whole entry): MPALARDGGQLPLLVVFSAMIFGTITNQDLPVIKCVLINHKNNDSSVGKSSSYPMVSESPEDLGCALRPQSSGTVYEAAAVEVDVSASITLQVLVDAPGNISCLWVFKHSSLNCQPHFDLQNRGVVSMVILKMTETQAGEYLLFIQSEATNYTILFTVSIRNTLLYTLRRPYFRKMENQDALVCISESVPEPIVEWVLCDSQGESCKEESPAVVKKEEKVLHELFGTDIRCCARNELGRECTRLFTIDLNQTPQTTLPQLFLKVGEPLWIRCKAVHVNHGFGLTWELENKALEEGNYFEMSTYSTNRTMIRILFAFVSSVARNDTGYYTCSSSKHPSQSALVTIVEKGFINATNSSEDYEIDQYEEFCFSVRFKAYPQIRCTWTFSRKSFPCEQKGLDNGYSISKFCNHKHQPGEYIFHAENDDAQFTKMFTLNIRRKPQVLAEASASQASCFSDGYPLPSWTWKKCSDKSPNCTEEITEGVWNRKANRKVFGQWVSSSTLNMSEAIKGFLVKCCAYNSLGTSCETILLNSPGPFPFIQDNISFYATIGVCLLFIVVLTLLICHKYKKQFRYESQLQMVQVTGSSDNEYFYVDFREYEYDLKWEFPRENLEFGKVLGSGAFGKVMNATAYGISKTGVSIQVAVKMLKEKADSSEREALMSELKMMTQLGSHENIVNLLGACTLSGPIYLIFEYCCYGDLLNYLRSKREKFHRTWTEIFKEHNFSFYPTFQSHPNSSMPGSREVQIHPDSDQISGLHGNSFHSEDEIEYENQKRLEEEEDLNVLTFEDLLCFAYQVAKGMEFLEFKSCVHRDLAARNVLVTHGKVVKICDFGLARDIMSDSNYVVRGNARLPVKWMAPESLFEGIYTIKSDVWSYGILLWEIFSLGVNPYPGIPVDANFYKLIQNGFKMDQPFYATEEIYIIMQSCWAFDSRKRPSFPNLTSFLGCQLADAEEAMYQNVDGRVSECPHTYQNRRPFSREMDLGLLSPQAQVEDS

HeLa = experiment: Cytotoxicity against human HeLa cells assessed as growth inhibition after 72 hrs by MTT assay; assay type: functional, cell-based
How it was run: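 MTT viability assay with serial inhibitor dilutions for 72 h at 37 °C, then MTT for 2–4 h and OD read at 570 nm. Leukemia lines were seeded at (1–4) × 10⁴ cells/well and lysed with 20% acidified SDS. Adherent lines were seeded at (2–5) × 10³ cells/well, dosed after 24 h and dissolved in DMSO. Triplicate; mean ± SD.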

MV4-11 [15] = experiment: Induction of apoptosis in human MV4-11 cells assessed as early apoptotic cells at 0.003 uM after 24 hrs by annexin V-FITC/propidium iodide staining-based FACS flow cytometric analysis (reference value: 1.61%); assay type: functional

Serine/threonine-protein kinase Chk1, sequence (O14757 whole entry): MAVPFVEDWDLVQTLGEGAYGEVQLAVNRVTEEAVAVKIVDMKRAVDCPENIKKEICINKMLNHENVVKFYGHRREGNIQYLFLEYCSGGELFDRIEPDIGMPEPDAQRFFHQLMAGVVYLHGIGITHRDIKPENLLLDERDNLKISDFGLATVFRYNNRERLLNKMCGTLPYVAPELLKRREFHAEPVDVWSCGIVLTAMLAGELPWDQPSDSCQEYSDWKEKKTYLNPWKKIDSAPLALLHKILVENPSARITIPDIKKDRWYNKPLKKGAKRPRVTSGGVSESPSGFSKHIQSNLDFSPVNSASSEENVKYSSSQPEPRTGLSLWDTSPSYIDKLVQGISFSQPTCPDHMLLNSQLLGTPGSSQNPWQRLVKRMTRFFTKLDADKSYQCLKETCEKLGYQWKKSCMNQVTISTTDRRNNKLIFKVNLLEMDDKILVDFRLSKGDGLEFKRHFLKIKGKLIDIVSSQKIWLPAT

IC50 [1]: > 10 µM | IC50 [5]: > 10 µM | IC50 [6]: > 10 µM | IC50 [8]: 0.223 µM | IC50 [9]: > 10 µM | IC50 [11]: 0.072 µM | IC50 (Aurora kinase B): > 10 µM | bioavailability [12]: 66.7% | IC50 [13]: > 10 µM | IC50 [14]: 0.003 µM
SMILES: O=C(Nc1ccc(Oc2ncnc3[nH]ncc23)cc1)Nc1ccc(Cl)c(C(F)(F)F)c1
IC50 (U-937): > 10 µM | Activity (MV4-11 [2]): 5.88% | Activity (MV4-11 [3]): 9.64% | IC50 (SMMC-7721): > 10 µM | IC50 (DU-145): > 10 µM | Activity (MV4-11 [4]): 9.96% | IC50 (MKN-45): 8.23 µM | Activity (MV4-11 [7]): Dose-dependent effect | TGI (MV4-11 [10]): Active | IC50 (HCT-116): > 10 µM | IC50 (HeLa): > 10 µM | Activity (MV4-11 [15]): 5.16%
